Results: ChEMBL document CHEMBL1133668, “Synthesis and antiviral activity of novel anti-VZV 5-substituted uracil nucleosides with a cyclopropane sugar moiety” (J Med Chem, 2000)
In brackets after ≈: the same amount, converted by molar mass.

Key:
[1] = tested on: HEL; assay: Tested for inhibitory activity against Varicella zoster virus(VZV) by plaque reduction assay using HEL cells; type: functional, cell-based; conditions: Homo sapiens
[2] = tested on: Vero; assay: Tested for cytotoxicity in vero cells, activity is expressed as CC50.; type: functional; conditions: Chlorocebus sabaeus
[3] = Tested for inhibitory activity against Herpes simplex virus type-1(HSV-1), activity is expressed as IC50.; type: functional
[4] = tested on: HEL; assay: Tested for Antiherpetic activity against VZV from Kawaguchi strain in HEL cell lines.; type: functional, cell-based; conditions: Homo sapiens
[5] = tested on: MRC5; assay: Tested for Antiherpetic activity against HSV-1 from Tomioka strain in MRC-5 cell lines.; type: functional, cell-based; conditions: Homo sapiens
Method in brief: (§1)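 Plaque reduction assay in MRC-5 cells, with HSV-1 Tomioka or HSV-2 strain 186 as the challenge virus. […] MRC-5 cells came from a commercial source.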

[6] = tested on: MRC5; assay: Tested for Antiherpetic activity against HSV-2 from 186 strain in MRC-5 cell lines.; type: functional, cell-based; conditions: Homo sapiens; method in brief: as §1
[7] = tested on: MRC5; assay: Tested for Antiherpetic activity against VZV from clinical isolates of MRC-5 cell lines.(average of six isolates); type: functional, cell-based; conditions: Homo sapiens
[8] = tested on: HEL; assay: Tested for Antiherpetic activity against VZV from clinical isolates of HEL cell lines.(average of 11 isolates); type: functional, cell-based; conditions: Homo sapiens

Cc1cn(CC2(CO)CC2CO)c(=O)[nH]c1=O (configuration not stated)
IC50 [1]: > 100 µg/mL | CC50 [2]: > 500 µg/mL | IC50 [3]: > 500 µg/mL

Nc1nc(O)c2ncn(C[C@]3(CO)C[C@H]3CO)c2n1
IC50 [4]: 0.67 µg/mL (≈ 2.53 µM) | IC50 [1]: 0.67 µg/mL (≈ 2.53 µM) | IC50 [5]: 0.0093 µg/mL (≈ 0.0351 µM) | IC50 [6]: 0.12 µg/mL (≈ 0.452 µM) | IC50 [7]: 0.21 µg/mL (≈ 0.792 µM) | CC50 [2]: 240 µg/mL (≈ 905 µM) | IC50 [3]: 0.02 µg/mL (≈ 0.0754 µM)

O=c1[nH]c(=O)n(CC2(CO)CC2CO)cc1/C=C/Cl (configuration not stated)
IC50 [1]: 0.07 µg/mL (≈ 0.244 µM) | CC50 [2]: > 500 µg/mL | IC50 [3]: 4.3 µg/mL (≈ 15 µM)

O=c1[nH]c(=O)n(CC2(CO)CC2CO)cc1F (configuration not stated)
IC50 [1]: > 100 µg/mL | CC50 [2]: > 500 µg/mL | IC50 [3]: > 500 µg/mL

O=c1[nH]c(=O)n([C@@H]2O[C@H](CO)[C@@H](O)[C@H]2O)cc1/C=C/Br
IC50 [5]: 0.14 µg/mL (≈ 0.401 µM) | IC50 [7]: 0.00031 µg/mL (≈ 0.000888 µM)

O=c1[nH]c(=O)n(CC2(CO)CC2CO)cc1Br (configuration not stated)
IC50 [1]: 97 µg/mL (≈ 318 µM) | CC50 [2]: > 500 µg/mL | IC50 [3]: 215 µg/mL (≈ 705 µM)

O=c1[nH]c(=O)n(CC2(CO)CC2CO)cc1/C=C/I (configuration not stated)
IC50 [1]: 0.054 µg/mL (≈ 0.143 µM) | CC50 [2]: 330 µg/mL (≈ 873 µM) | IC50 [3]: 24.6 µg/mL (≈ 65.1 µM)

O=c1ccn(CC2(CO)CC2CO)c(=O)[nH]1 (configuration not stated)
IC50 [1]: > 100 µg/mL | CC50 [2]: > 500 µg/mL | IC50 [3]: > 500 µg/mL

O=c1[nH]c(=O)n(CC2(CO)CC2CO)cc1Cl (configuration not stated)
IC50 [1]: > 100 µg/mL | CC50 [2]: > 500 µg/mL | IC50 [3]: 295 µg/mL (≈ 1130 µM)

O=c1[nH]c(=O)n(CC2(CO)CC2CO)cc1/C=C/Br (configuration not stated)
IC50 [4]: 0.027 µg/mL (≈ 0.0815 µM) | IC50 [8]: 0.097 µg/mL (≈ 0.293 µM) | IC50 [1]: 0.027 µg/mL (≈ 0.0815 µM) | IC50 [5]: 0.77 µg/mL (≈ 2.33 µM) | IC50 [6]: > 100 µg/mL | IC50 [7]: 0.035 µg/mL (≈ 0.106 µM) | CC50 [2]: > 500 µg/mL | IC50 [3]: 14.5 µg/mL (≈ 43.8 µM)

C#Cc1cn(CC2(CO)CC2CO)c(=O)[nH]c1=O (configuration not stated)
IC50 [1]: > 100 µg/mL | CC50 [2]: > 500 µg/mL | IC50 [3]: 310 µg/mL (≈ 1240 µM)

O=c1[nH]c(=O)n(CC2(CO)CC2CO)cc1I (configuration not stated)
IC50 [1]: 9.3 µg/mL (≈ 26.4 µM) | CC50 [2]: > 500 µg/mL | IC50 [3]: 90 µg/mL (≈ 256 µM)

Nc1nc2c(ncn2COCCO)c(=O)[nH]1 [ACYCLOVIR]
IC50 [5]: 0.29 µg/mL (≈ 1.29 µM) | IC50 [6]: 0.25 µg/mL (≈ 1.11 µM) | CC50 [2]: 820 µg/mL (≈ 3640 µM) | IC50 [3]: 0.81 µg/mL (≈ 3.6 µM)

Nc1nc(O)c2ncn(CCC(CO)CO)c2n1 [PENCICLOVIR]
IC50 [4]: 5.6 µg/mL (≈ 22.1 µM) | IC50 [8]: 10 µg/mL (≈ 39.5 µM) | IC50 [5]: 0.54 µg/mL (≈ 2.13 µM) | IC50 [6]: 1.2 µg/mL (≈ 4.74 µM)
